Experimental data from different studies.
Protocols differ between the studies behind these lines.
Observed: cell growth or viability

O=C(Nc1ccc(Cl)cc1)Nc1ccc(-c2cn(Cc3ccc(Cl)cc3)nn2)cc1 gave a viability of 72.8% (Huh-7; CCK-8; 50 µM; 72 h).
COc1ccc(NC(=O)Nc2cccc(-c3cn(Cc4ccccc4C)nn3)c2)cc1 gave a viability of 10.5% (Huh-7; CCK-8; 50 µM; 72 h).
With O=C(Nc1ccc(Cl)cc1)Nc1ccc(-c2cn(Cc3cccc(Cl)c3)nn2)cc1 the viability was 86.7% (Huh-7; CCK-8; 50 µM; 48 h).
With O=[N+]([O-])c1ccc(O)c(C=NNc2ccc(Br)cc2)c1 the IC50 was 16.2 µM (HEK-293T; MTT; 24 h).
CC(C)C[C@H](NC(=O)[C@H](Cc1ccccc1)NC(=O)c1cnccn1)B(O)O gave an EC50 of 7 pM (HepG2; ATP luminescence; 48 h).
O=[N+]([O-])c1cc(Br)c(O)c(C=NNc2ccc(Cl)cc2)c1 has an IC50 of 17.2 µM (HEK-293T; MTT; 24 h).
For COc1ccc(NC(=O)Nc2ccc(-c3cn(Cc4ccc(C)cc4)nn3)cc2)cc1, the viability was 77.3% (Huh-7; CCK-8; 50 µM; 48 h).
The viability of O=C(Nc1ccc(-c2cn(Cc3ccc(Br)cc3)nn2)cc1)Nc1ccccc1Br is reported as 70.8% (Huh-7; CCK-8; 50 µM; 48 h).
For Cc1nc(Nc2ncc(C(=O)Nc3c(C)cccc3Cl)s2)cc(N2CC[C@H](O)C2)n1, the inhibition was 15% (Ramos; ATP luminescence; 10 µM; 72 h).
COc1cc(NC(=O)c2cnn(-c3ccc([N+](=O)[O-])cc3)c2C(F)(F)F)cc(OC)c1 has an inhibition of 14.1% (LX-2; MTS; 50 µM; 72 h).
COc1ccc(NC(=O)Nc2cccc(-c3cn(Cc4ccc(Br)cc4)nn3)c2)cc1 gave a viability of 10.7% (Huh-7; CCK-8; 50 µM; 72 h).
The inhibition of O=c1[nH]cc(F)c(=O)[nH]1 is reported as 81.4% (LX-2; MTS; 50 µM; 72 h).
O=C(Nc1cccc(-c2cn(Cc3ccc(Br)cc3)nn2)c1)Nc1ccccc1Br has a viability of 61.2% (Huh-7; CCK-8; 50 µM; 48 h).
The viability of COc1ccc(NC(=O)NCc2cn(Cc3ccccc3C)nn2)cc1 is reported as 86.8% (Huh-7; CCK-8; 50 µM; 72 h).
